Laboratory results taken from ChEMBL document CHEMBL3860038, “Discovery of (R,E)-N-(7-Chloro-1-(1-[4-(dimethylamino)but-2-enoyl]azepan-3-yl)-1H-benzo[d]imidazol-2-yl)-2-methylisonicotinamide (EGF816), a Novel, Potent, and WT Sparing Covalent Inhibitor of Oncogenic (L858R, ex19del) and Resistant (T790M) EGFR Mutants for the Treatment of EGFR Mutant …” (J Med Chem, 2016).
In brackets after ≈: the same amount, converted by molar mass.

How the values were obtained:
[1] = target: T1, Epidermal growth factor receptor (Homo sapiens, UniProt P00533, L858R/T790M); assay: Inhibition of N-terminal 6x-HIS-tagged human recombinant EGFR (696 to 1022 residues) L858R/T790M mutant expressed in Sf9 cells pre-incubated for 0 mins followed by 1 mM ATP addition by HTRF assay
Summary of the method: (§1)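 HTRF kinase assay on the EGFR L858R-T790M kinase domain at 1 mM ATP. Compound with either no preincubation or a 90 min enzyme/compound preincubation.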

[2] = target: T1, Epidermal growth factor receptor; assay: Inhibition of N-terminal 6x-HIS-tagged human recombinant EGFR (696 to 1022 residues) L858R/T790M mutant expressed in Sf9 cells pre-incubated for 90 mins followed by 1 mM ATP addition by HTRF assay; summary of the method: as §1
[3] = target: T2, Epidermal growth factor receptor (Homo sapiens, UniProt P00533); assay: Inhibition of wild type EGFR phosphorylation in human HaCaT cells incubated for 3 hrs by ELISA method; format: cell-based
[4] = target: T3, Epidermal growth factor receptor (Homo sapiens, UniProt P00533, L858R); assay: Inhibition of EGFR L858R mutant phosphorylation in human patient derived H3255 cells incubated for 3 hrs by ELISA method; format: cell-based
[5] = Inhibition of EGFR E746 to A750 deletion mutant phosphorylation in human patient derived HCC827 cells incubated for 3 hrs by ELISA method; format: cell-based; conditions: HCC827, 3 h
Summary of the method: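 HCC827 cells plated at 7500/well in 5% FBS/RPMI and left overnight at 37 °C. Then 3 h with a 12-point compound dilution series, no EGF stimulation. Lysed in Triton/protease/phosphatase-inhibitor buffer. Phospho-EGFR (Y1173) read by sandwich ELISA: anti-EGFR capture, anti-phospho-EGFR, anti-rabbit-HRP, chemiluminescence. IC50 from at least duplicates.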

[6] = target: T1, Epidermal growth factor receptor; assay: Inhibition of EGFR L858R/T790M mutant phosphorylation in human patient derived H1975 cells incubated for 3 hrs by ELISA method; format: cell-based
[7] = target: Cytochrome P450 2C9 (Homo sapiens, UniProt P11712); assay: Inhibition of CYP2C9 (unknown origin); format: ADME
[8] = Oral bioavailability in balb/c mouse at 20 mg/kg by liquid chromatography-tandem mass spectrometry; format: ADME, organism-based; conditions: in vivo
Summary of the method: (§2)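 Rodent PK in male balb/c mice and male Wistar rats; plasma drug levels by LC-MS/MS. Mouse oral dosing at 20 mg/kg, with compounds given as a 0.5% methylcellulose/0.5% Tween 80 suspension or as solutions (PEG300/D5W, or ethanol/PEG300 with Solutol or D5W), depending on compound.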

[9] = AUC in balb/c mouse at 20 mg/kg, po by liquid chromatography-tandem mass spectrometry; format: ADME, organism-based; conditions: in vivo; summary of the method: as §2
[10] = Clearance in balb/c mouse at 5 mg/kg, iv by liquid chromatography-tandem mass spectrometry; format: ADME, organism-based; conditions: in vivo; summary of the method: as §2
[11] = Intrinsic clearance in human liver microsomes; format: ADME; conditions: read-out: CLH
[12] = Aqueous solubility of the compound at pH 6.8; format: physicochemical
[13] = Glutathione reactivity assessed as GSH adduct formation incubated for 1 hr using 10 mM glutathione
Summary of the method: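 Compound incubated 1 h with 10 mM glutathione; GSH adduct formation measured.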

[14] = target: Cytochrome P450 3A4 (Homo sapiens, UniProt P08684); assay: Inhibition of CYP3A4 (unknown origin); format: ADME
[15] = Intrinsic clearance in mouse liver microsomes; format: ADME; conditions: read-out: CLH
[16] = target: Cytochrome P450 2D6 (Homo sapiens, UniProt P10635); assay: Inhibition of CYP2D6 (unknown origin); format: ADME
[17] = target: T2, Epidermal growth factor receptor; assay: Inhibition of N-terminal 6x-HIS-tagged wild type human recombinant EGFR (696 to 1022 residues) expressed in Sf9 cells pre-incubated for 90 mins followed by 10 uM ATP addition by HTRF assay
[18] = target: T3, Epidermal growth factor receptor; assay: Inhibition of N-terminal 6x-HIS-tagged human recombinant EGFR (696 to 1022 residues) L858R mutant expressed in Sf9 cells pre-incubated for 90 mins followed by 10 uM ATP addition by HTRF assay
[19] = target: T1, Epidermal growth factor receptor; assay: Inhibition of N-terminal 6x-HIS-tagged human recombinant EGFR (696 to 1022 residues) L858R/T790M mutant expressed in Sf9 cells pre-incubated for 90 mins followed by 10 uM ATP addition by HTRF assay
[20] = target: T3, Epidermal growth factor receptor; assay: Inhibition of EGFR L858R mutant (unknown origin) phosphorylation expressed in mouse NIH/3T3 cells incubated for 3 hrs by ELISA method; format: cell-based
Summary of the method: (§3)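 Engineered NIH-3T3 cells expressing L858R-T790M, L858R or WT EGFR. 3 h compound treatment, then cellular phospho-EGFR target modulation read-out. IC50 averaged from at least duplicates.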

[21] = target: T1, Epidermal growth factor receptor; assay: Inhibition of EGFR L858R/T790M mutant (unknown origin) phosphorylation expressed in mouse NIH/3T3 cells incubated for 3 hrs by ELISA method; format: cell-based; summary of the method: as §3
[22] = target: T2, Epidermal growth factor receptor; assay: Inhibition of wild type human EGFR phosphorylation expressed in mouse NIH/3T3 cells incubated for 3 hrs by ELISA method; format: cell-based; summary of the method: as §3

T1 sequence (P00533 25-1210 T790M/L858R limits assumed): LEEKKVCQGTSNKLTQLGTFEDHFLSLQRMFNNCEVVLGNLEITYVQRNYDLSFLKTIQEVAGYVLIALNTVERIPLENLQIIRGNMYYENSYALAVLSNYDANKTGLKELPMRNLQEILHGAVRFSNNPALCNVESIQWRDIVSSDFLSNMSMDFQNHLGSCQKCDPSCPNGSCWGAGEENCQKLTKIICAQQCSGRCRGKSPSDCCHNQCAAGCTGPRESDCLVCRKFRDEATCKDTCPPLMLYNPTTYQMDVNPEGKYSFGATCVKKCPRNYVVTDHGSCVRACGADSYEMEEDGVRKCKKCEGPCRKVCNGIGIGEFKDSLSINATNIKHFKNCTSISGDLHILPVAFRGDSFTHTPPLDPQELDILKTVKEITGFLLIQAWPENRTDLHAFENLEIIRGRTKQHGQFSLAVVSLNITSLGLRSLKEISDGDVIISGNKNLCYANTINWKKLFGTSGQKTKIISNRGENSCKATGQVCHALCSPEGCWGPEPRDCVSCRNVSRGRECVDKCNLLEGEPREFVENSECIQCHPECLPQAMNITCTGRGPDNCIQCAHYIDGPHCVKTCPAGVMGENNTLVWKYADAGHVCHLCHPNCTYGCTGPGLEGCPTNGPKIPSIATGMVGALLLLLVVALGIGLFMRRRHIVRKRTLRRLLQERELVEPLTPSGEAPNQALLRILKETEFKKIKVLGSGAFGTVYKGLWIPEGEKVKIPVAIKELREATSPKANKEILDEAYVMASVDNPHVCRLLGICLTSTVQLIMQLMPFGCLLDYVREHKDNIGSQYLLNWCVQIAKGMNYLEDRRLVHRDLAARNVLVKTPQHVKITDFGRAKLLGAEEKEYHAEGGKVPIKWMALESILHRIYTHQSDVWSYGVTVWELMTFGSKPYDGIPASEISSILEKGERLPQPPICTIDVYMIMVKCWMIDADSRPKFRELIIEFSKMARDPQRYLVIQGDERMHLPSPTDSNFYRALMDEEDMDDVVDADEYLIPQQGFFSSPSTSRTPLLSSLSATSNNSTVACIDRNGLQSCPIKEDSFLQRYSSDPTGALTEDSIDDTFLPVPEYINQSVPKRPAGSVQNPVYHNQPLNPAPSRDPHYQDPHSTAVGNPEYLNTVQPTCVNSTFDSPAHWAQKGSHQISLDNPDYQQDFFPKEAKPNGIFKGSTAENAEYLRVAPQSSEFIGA
T2 sequence (P00533 whole entry): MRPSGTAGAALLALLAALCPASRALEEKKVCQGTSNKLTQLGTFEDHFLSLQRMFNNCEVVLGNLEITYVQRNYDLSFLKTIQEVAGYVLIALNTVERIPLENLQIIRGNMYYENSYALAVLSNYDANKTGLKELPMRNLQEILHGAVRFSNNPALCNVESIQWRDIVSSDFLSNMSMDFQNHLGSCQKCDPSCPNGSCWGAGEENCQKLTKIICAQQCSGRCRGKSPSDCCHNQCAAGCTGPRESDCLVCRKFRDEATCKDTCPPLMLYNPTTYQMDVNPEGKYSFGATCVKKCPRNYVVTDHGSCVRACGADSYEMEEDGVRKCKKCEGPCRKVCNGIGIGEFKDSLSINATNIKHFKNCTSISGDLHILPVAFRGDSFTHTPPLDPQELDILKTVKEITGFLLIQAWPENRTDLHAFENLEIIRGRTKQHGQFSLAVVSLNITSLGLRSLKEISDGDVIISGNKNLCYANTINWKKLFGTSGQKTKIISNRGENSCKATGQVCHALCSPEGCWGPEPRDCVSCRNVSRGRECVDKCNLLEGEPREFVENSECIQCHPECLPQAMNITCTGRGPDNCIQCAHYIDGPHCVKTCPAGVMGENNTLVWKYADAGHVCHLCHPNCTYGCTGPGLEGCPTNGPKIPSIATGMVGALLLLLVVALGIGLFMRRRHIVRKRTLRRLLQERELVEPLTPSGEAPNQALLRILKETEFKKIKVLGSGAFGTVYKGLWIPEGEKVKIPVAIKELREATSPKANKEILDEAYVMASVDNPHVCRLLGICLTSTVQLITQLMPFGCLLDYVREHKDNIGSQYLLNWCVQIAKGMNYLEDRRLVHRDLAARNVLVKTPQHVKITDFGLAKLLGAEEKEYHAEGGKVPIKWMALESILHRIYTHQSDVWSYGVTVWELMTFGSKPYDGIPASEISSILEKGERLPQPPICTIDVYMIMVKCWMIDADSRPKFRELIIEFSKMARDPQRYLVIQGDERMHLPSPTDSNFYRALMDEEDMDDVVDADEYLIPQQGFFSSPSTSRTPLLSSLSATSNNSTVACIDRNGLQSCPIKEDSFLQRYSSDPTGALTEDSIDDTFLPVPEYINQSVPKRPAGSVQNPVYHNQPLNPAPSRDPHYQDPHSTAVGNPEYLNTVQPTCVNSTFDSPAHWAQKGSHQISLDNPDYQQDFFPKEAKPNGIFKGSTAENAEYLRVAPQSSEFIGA
T3 sequence (P00533 25-1210 L858R limits assumed): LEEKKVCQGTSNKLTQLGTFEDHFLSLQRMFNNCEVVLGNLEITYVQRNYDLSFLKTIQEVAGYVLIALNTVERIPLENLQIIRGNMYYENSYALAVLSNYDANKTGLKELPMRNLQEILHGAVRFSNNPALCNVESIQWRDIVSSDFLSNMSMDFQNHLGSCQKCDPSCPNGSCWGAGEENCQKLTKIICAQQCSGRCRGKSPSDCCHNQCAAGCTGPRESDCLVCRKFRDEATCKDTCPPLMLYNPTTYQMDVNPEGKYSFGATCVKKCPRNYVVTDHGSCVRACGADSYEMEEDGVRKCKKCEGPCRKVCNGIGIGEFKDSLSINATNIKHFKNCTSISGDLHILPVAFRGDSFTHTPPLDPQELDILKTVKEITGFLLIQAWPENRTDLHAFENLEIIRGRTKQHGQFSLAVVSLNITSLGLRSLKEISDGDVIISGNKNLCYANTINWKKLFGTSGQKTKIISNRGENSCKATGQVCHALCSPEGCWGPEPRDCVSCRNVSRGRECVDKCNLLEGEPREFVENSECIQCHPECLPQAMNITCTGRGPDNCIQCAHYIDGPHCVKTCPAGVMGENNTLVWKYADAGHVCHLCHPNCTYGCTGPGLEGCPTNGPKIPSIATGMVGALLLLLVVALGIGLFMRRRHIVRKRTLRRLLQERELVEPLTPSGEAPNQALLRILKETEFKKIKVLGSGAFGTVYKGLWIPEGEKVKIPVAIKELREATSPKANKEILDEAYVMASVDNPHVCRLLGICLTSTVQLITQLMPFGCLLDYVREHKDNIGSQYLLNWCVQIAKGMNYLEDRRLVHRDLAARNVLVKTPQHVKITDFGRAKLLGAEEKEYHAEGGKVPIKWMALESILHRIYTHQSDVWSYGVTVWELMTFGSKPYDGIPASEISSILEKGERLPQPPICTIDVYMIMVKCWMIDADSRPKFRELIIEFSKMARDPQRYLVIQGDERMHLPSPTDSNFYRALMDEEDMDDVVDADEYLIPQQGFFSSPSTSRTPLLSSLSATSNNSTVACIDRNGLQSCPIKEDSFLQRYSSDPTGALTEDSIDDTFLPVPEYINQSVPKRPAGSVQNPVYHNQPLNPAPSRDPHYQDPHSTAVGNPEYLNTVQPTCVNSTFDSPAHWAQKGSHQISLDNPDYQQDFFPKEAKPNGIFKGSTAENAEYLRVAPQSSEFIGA
Chain of Cytochrome P450 2D6 (P10635 whole entry, the tested form may be a part): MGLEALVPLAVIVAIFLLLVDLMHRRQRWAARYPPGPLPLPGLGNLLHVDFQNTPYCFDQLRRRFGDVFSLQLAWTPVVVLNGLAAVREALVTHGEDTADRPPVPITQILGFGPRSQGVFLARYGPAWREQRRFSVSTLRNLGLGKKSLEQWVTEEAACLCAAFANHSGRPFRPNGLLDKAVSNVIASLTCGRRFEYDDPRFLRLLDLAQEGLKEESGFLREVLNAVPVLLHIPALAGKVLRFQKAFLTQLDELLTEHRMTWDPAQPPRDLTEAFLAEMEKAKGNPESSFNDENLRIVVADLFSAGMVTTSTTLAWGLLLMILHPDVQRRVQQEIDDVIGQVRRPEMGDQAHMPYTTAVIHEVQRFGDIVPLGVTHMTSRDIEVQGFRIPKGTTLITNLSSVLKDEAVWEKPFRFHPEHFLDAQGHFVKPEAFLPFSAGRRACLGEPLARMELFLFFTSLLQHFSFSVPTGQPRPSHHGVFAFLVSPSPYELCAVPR
Chain of Cytochrome P450 2C9 (P11712 whole entry): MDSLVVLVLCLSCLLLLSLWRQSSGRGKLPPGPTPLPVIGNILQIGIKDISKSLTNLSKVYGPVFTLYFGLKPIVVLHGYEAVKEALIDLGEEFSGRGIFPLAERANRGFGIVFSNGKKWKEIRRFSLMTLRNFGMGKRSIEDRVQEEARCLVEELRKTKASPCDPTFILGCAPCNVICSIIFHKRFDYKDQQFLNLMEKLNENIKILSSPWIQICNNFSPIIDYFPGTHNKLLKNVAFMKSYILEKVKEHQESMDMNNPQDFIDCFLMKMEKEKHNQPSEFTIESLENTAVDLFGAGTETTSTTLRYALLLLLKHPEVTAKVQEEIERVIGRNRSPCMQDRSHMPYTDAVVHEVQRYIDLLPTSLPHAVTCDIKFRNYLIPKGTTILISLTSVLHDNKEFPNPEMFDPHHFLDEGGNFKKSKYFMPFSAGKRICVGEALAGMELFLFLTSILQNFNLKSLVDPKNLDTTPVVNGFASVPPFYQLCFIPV
Chain of Cytochrome P450 3A4 (P08684 whole entry): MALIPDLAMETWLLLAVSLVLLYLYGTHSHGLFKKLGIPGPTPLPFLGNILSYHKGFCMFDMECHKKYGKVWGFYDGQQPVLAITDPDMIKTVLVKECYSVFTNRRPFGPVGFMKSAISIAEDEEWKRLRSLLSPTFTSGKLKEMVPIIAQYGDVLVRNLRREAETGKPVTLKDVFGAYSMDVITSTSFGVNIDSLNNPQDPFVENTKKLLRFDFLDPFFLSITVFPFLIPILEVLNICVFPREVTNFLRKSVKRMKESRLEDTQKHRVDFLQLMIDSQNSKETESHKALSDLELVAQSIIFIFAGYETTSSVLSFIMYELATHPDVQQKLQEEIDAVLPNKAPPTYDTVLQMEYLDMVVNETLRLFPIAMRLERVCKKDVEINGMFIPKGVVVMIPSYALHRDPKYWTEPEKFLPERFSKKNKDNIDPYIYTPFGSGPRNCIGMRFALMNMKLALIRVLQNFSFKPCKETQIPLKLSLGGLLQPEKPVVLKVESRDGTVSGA

| Compound | IC50 [1] [nM] | IC50 [2] [nM] | IC50 [5] [nM] | IC50 [6] [nM] | further results |
| --- | --- | --- | --- | --- | --- |
| C=CC(=O)N[C@H]1CC[C@H](n2c(NC(=O)c3cccc(C(F)(F)F)c3)nc3cc(C)ccc32)CC1 | > 50000 | > 50000 | – | – | – |
| C=CC(=O)N1CCCC(n2c(NC(=O)c3cccc(C(F)(F)F)c3)nc3cc(C)ccc32)C1 (centres undefined) | > 50000 | 20 | 153 | 24.7 | IC50 [3]: > 10000 nM; IC50 [4]: 421 nM |
| C=CC(=O)NC1CCC(n2c(NC(=O)c3cccc(C(F)(F)F)c3)nc3cc(C)ccc32)C1 (centres undefined) | > 50000 | 6810 | – | – | – |
| C=CC(=O)NCCCn1c(NC(=O)c2cccc(C(F)(F)F)c2)nc2cc(C)ccc21 | > 50000 | 50 | 1650 | 525 | – |
| C=CC(=O)N1CCCCC(n2c(NC(=O)c3cccc(C(F)(F)F)c3)nc3cc(C)ccc32)C1 (centres undefined) | 830 | < 2 | 15.9 | 6.1 | IC50 [3]: 4330 nM; IC50 [4]: 74.9 nM |
| Cc1cccc2nc(NC(=O)c3cccc(C(F)(F)F)c3)n([C@@H]3CCCCN(C(=O)/C=C/CN(C)C)C3)c12 | – | – | 12.4 | 2.18 | IC50 [3]: 351 nM; IC50 [7]: 17600 nM; bioavailability [8]: 40%; AUC [9]: 4.39 µM·h; clearance [10]: 57.2 mL/min/kg; microsomal CLint [11]: 49 µL/min/mg; solubility [12]: 10.5 µM (≈ 5.54 µg/mL); Drug metabolism [13]: < 5%; IC50 [4]: 45.9 nM; IC50 [14]: 22200 nM; microsomal CLint [15]: 233 µL/min/mg; IC50 [16]: 16700 nM |
| O=C(Nc1nc2ccccc2n1[C@H]1CC[C@H](O)CC1)c1cccc(C(F)(F)F)c1 | – | – | – | – | IC50 [17]: > 50000 nM; IC50 [18]: 2000 nM; IC50 [19]: 260 nM |
| C=CC(=O)N[C@H]1CCCC[C@H]1n1c(NC(=O)c2cccc(C(F)(F)F)c2)nc2cc(C)ccc21 (racemic) | > 50000 | > 50000 | – | – | – |
| C=CC(=O)N1CC(n2c(NC(=O)c3cccc(C(F)(F)F)c3)nc3cc(C)ccc32)C1 | > 50000 | > 50000 | – | – | – |
| C=CC(=O)N[C@H]1CC[C@@H](n2c(NC(=O)c3cccc(C(F)(F)F)c3)nc3cc(C)ccc32)CC1 | > 50000 | > 50000 | – | – | – |
| Cc1cccc2c1nc(NC(=O)c1cccc(C(F)(F)F)c1)n2[C@H]1CC[C@H](O)CC1 | – | – | – | – | IC50 [17]: > 50000 nM; IC50 [18]: 11800 nM; IC50 [19]: 1370 nM |
| C=CC(=O)N(C)c1cccc(-n2c(NC(=O)c3cccc(C(F)(F)F)c3)nc3cc(C)ccc32)c1 | 22300 | 10 | 268 | 181 | IC50 [3]: > 10000 nM |
| C=CC(=O)Nc1cccc(Nc2nc(Nc3ccc(N4CCN(C(C)=O)CC4)cc3OC)ncc2C(F)(F)F)c1 [ROCILETINIB] | – | – | 9.5 | – | – |
| C=CC(=O)Nc1ccccc1-n1c(NC(=O)c2cccc(C(F)(F)F)c2)nc2cc(C)ccc21 | > 50000 | > 32800 | – | – | – |
| C=CC(=O)N[C@H]1CCC[C@@H](n2c(NC(=O)c3cccc(C(F)(F)F)c3)nc3cc(C)ccc32)C1 (racemic) | > 50000 | 4 | – | – | IC50 [20]: 543 nM; IC50 [21]: 41.4 nM; IC50 [22]: > 10000 nM |
